ChEMBL document CHEMBL1137387, “Structural determinants of opioid activity in derivatives of 14-aminomorphinones: effects of changes to the chain linking of the C14-amino group to the aryl ring” (J Med Chem, 2006)
Calls of active or inactive are those of the source. No cut-off for these calls is given here.

Key:
Cavia porcellus = organism: Cavia porcellus; experiment: Selectivity for guinea pig mu opioid receptor over delta opioid receptor
[1] = target: Opioid receptor (mu and kappa) (Cavia porcellus) (UniProt P41144+P97266); experiment: Selectivity for guinea pig mu opioid receptor over kappa opioid receptor; type: protein assay
Opioid receptor (mu and kappa) (Cavia porcellus), sequence (P41144 whole entry, looked up): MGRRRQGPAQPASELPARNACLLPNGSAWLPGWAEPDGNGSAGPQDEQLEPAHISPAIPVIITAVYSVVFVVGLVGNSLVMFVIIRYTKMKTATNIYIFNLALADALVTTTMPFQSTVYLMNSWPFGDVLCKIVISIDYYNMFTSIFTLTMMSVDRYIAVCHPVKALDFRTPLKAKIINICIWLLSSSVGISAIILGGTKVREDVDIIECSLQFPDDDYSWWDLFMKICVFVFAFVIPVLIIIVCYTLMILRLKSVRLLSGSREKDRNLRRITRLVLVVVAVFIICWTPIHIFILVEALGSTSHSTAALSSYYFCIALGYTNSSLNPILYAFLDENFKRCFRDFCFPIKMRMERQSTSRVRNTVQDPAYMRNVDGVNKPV
Opioid receptor (mu and kappa) (Cavia porcellus), sequence (P97266 whole entry, looked up): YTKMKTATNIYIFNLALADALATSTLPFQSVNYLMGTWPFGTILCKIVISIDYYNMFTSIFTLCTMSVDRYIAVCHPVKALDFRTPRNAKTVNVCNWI

Mu-type opioid receptor [2] = target: Mu-type opioid receptor (Cavia porcellus, UniProt P97266); experiment: Displacement of [3H]DAMGO from mu opioid receptor in guinea pig brain homogenate; type: tissue-based
Mu-type opioid receptor (Cavia porcellus, UniProt P97266), sequence (P97266 whole entry): as the sequence (P97266 whole entry, looked up) above

[3] = target: Kappa-type opioid receptor (Cavia porcellus, UniProt P41144); experiment: Displacement of [3H]U-69593 from kappa opioid receptor in guinea pig brain homogenate; type: tissue-based
Kappa-type opioid receptor (Cavia porcellus, UniProt P41144), sequence (P41144 whole entry): as the sequence (P41144 whole entry, looked up) above

Mu-type opioid receptor [4] = target: T1, Mu-type opioid receptor (Homo sapiens, UniProt P35372); experiment: Activity at human recombinant mu opioid receptor expressed in CHO cells assessed as stimulation of [35S]GTP-gamma-S binding relative to DAMGO; type: functional, cell-based
T1 sequence (P35372 whole entry): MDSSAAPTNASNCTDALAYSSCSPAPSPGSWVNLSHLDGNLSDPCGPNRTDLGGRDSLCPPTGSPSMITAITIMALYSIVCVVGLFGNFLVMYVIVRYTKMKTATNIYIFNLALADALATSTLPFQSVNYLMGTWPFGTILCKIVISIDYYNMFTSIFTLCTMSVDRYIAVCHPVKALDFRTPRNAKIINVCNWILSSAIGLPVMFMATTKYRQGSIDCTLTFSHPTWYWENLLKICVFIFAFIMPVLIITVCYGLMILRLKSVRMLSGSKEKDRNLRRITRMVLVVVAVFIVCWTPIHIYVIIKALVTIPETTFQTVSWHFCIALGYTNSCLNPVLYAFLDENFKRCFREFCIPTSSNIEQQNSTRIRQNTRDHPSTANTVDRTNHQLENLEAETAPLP
Outline: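 Membranes of CHO cells transfected with recombinant human MOR were assayed for stimulation of [35S]GTPγS binding. Efficacy is expressed against the standard DAMGO. Values are means of five or six experiments.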

[5] = target: T2, Delta-type opioid receptor (Homo sapiens, UniProt P41143); experiment: Activity at human recombinant delta opioid receptor expressed in CHO cells assessed as stimulation of [35S]GTP-gamma-S binding; type: functional, cell-based
T2 sequence (P41143 whole entry): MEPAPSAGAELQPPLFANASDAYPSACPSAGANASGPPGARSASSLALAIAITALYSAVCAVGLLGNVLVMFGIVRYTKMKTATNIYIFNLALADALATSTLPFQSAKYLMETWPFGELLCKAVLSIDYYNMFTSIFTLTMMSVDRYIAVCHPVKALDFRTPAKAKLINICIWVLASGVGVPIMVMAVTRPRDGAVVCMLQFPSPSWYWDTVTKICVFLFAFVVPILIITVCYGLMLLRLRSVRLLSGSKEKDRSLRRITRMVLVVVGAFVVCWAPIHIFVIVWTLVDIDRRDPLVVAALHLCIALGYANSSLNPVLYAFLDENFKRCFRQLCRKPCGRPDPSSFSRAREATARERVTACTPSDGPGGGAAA

Mu-type opioid receptor [6] = target: T1, Mu-type opioid receptor; experiment: Displacement of [3H]DAMGO from human recombinant mu opioid receptor expressed in CHO cells; type: cell-based
Outline: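 Competition binding used membranes of CHO cells transfected with recombinant human MOR, with [3H]DAMGO as the selective radioligand. Affinity is reported as Ki (nM).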

[7] = target: T3, Kappa-type opioid receptor (Homo sapiens, UniProt P41145); experiment: Displacement of [3H]U-69593 from human recombinant kappa opioid receptor expressed in CHO cells; type: cell-based
T3 sequence (P41145 whole entry): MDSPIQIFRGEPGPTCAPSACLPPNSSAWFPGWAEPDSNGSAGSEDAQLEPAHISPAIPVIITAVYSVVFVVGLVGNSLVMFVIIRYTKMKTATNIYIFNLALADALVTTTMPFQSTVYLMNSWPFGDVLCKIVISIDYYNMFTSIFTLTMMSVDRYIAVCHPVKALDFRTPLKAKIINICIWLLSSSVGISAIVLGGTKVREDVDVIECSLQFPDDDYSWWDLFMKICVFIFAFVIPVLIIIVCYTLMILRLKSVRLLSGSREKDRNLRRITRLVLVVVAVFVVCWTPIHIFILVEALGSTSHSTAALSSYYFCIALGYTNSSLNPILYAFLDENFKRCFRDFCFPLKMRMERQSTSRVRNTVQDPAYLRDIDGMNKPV

[8] = target: T2, Delta-type opioid receptor; experiment: Displacement of [3H]Cl-DPDPE from human recombinant delta opioid receptor expressed in CHO cells; type: cell-based
Mus musculus = experiment: Agonist activity in mouse tail withdrawal assay at 1 mg/kg relative to morphine; type: functional
Outline: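 Antinociception in mice was measured as tail withdrawal from 50 °C water, with a test dose of 1 mg/kg compared against morphine. In a separate arm, the morphine antinociceptive dose–effect curve was determined after 24 h pretreatment to probe delayed MOR antagonism.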

Mu-type opioid receptor [9] = target: T1, Mu-type opioid receptor; experiment: Displacement of [3H]diprenorphine from human mu opioid receptor expressed in C6 cells; type: cell-based
[10] = target: T3, Kappa-type opioid receptor; experiment: Displacement of [3H]diprenorphine from human recombinant kappa opioid receptor expressed in C6 cells; type: cell-based
[11] = target: T2, Delta-type opioid receptor; experiment: Displacement of [3H]diprenorphine from human recombinant delta opioid receptor expressed in C6 cells; type: cell-based
Mu-type opioid receptor [12] = target: T1, Mu-type opioid receptor; experiment: Inhibition of DAMGO-stimulated [35S]GTP-gamma-S binding to mu opioid receptor expressed in C6 cells at 100 nM; type: functional, cell-based
Outline: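 C6 membranes expressing MOR were preincubated with ligand (100 nM) or vehicle in Tris-HCl buffer for 1 h at 25 °C. They were then centrifuged, resuspended, held at 37 °C to dissociate weakly bound ligand, recentrifuged and washed twice more. Washed membranes (15 µg) were incubated 1 h at 25 °C with increasing DAMGO and buffered [35S]GTPγS, giving DAMGO concentration–effect curves.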

Compound | Activity (Mu-type opioid receptor [4]; filed as antagonist) | IC50 [5] [nM] | Ki (Mu-type opioid receptor [6]) [nM] | Ki [7] [nM] | Ki [8] [nM] | other results
O=C1CC[C@@]2(NCCCc3ccc(Cl)cc3)[C@H]3Cc4ccc(O)c5c4[C@@]2(CCN3CC2CC2)[C@H]1O5 | Antagonist | 0.02 |  |  |  | Ratio Ki (Cavia porcellus): 8.5; Ratio Ki [1]: 14.6; Ki (Mu-type opioid receptor [2]): 0.13 nM; Ki [3]: 1.9 nM
COc1ccc2c3c1O[C@H]1C(=O)CC[C@@]4(NCC/C=C/c5ccc(Cl)cc5)[C@@H](C2)N(CC2CC2)CC[C@]314 | Antagonist | 148 | 1.15 | 33.5 | 24.8 | 
COc1ccc2c3c1O[C@H]1C(=O)CC[C@@]4(NCCCCc5ccc(Cl)cc5)[C@@H](C2)N(CC2CC2)CC[C@]314 | Antagonist | 61.1 | 2.23 | 41.5 | 55.9 | 
COc1ccc2c3c1O[C@H]1C(=O)CC[C@@]4(NC(=O)CCc5ccc(Cl)cc5)[C@@H](C2)N(CC2CC2)CC[C@]314 | Antagonist | 0.76 |  |  |  | Ratio Ki (Cavia porcellus): 21.2; Ratio Ki [1]: 27.1; Ki (Mu-type opioid receptor [2]): 0.24 nM; Ki [3]: 6.5 nM
O=C1CC[C@@]2(NCCCCc3ccc(Cl)cc3)[C@H]3Cc4ccc(O)c5c4[C@@]2(CCN3CC2CC2)[C@H]1O5 | Antagonist | 0.67 | 0.96 | 5.27 | 2.18 | 
COc1ccc2c3c1O[C@H]1C(=O)CC[C@@]4(NC(=O)CCCc5ccc(Cl)cc5)[C@@H](C2)N(CC2CC2)CC[C@]314 | Antagonist | 79.9 | 3.88 | 7.51 | 89.4 | 
O=C1CC[C@@]2(NC/C=C/Cc3ccc(Cl)cc3)[C@H]3Cc4ccc(O)c5c4[C@@]2(CCN3CC2CC2)[C@H]1O5 | Antagonist | 3.35 | 1.89 | 3.72 | 6.65 | 
COc1ccc2c3c1O[C@H]1C(=O)CC[C@@]4(O)[C@@H](C2)N(CC2CC2)CC[C@]314 | Antagonist | 1000 | 85.6 | 128 | 272 | 
O=C1CC[C@@]2(NCCc3ccc(Cl)cc3)[C@H]3Cc4ccc(O)c5c4[C@@]2(CCN3CC2CC2)[C@H]1O5 |  | 1.59 | 0.86 | 1.53 | 1.91 | Efficacy (Mu-type opioid receptor [4]): 34%; Activity (Mu-type opioid receptor [4]; filed as partial agonist): Partial agonist
O=C(C/C=C/c1ccc(Cl)cc1)N[C@@]12CCC(=O)[C@@H]3Oc4c(O)ccc5c4[C@@]31CCN(CC1CC1)[C@@H]2C5 | Antagonist | 1.7 | 1.87 | 4.94 | 3.25 | 
COc1ccc2c3c1O[C@H]1C(=O)CC[C@@]4(NC/C=C/Cc5ccc(Cl)cc5)[C@@H](C2)N(CC2CC2)CC[C@]314 | Antagonist | 96.8 | 6.76 | 25.9 | 94.9 | 
O=C(Cc1ccc(Cl)cc1)N[C@@]12CCC(=O)[C@@H]3Oc4c(O)ccc5c4[C@@]31CCN(CC1CC1)[C@@H]2C5 |  | 2.41 | 0.73 | 1 | 1.51 | Efficacy (Mu-type opioid receptor [4]): 29%; Activity (Mu-type opioid receptor [4]; filed as partial agonist): Partial agonist; Activity (Mus musculus): 10
O=C(CCCc1ccc(Cl)cc1)N[C@@]12CCC(=O)[C@@H]3Oc4c(O)ccc5c4[C@@]31CCN(CC1CC1)[C@@H]2C5 | Antagonist | 1.37 | 1.34 | 2.95 | 3.85 | 
O=C1CC[C@@]2(NCC/C=C/c3ccc(Cl)cc3)[C@H]3Cc4ccc(O)c5c4[C@@]2(CCN3CC2CC2)[C@H]1O5 | Antagonist | 1.17 | 1 | 3.69 | 2.1 | 
COc1ccc2c3c1O[C@H]1C(=O)CC[C@@]4(NC(=O)/C=C/c5ccc(Cl)cc5)[C@@H](C2)N(CC2CC2)CC[C@]314 | Antagonist | 7.16 |  |  |  | 
O=C1CC[C@@]2(NC/C=C/c3ccc(Cl)cc3)[C@H]3Cc4ccc(O)c5c4[C@@]2(CCN3CC2CC2)[C@H]1O5 |  |  |  |  |  | Ki (Mu-type opioid receptor [9]): 0.32 nM; Ki [10]: 0.91 nM; Ki [11]: 0.63 nM
COc1ccc2c3c1O[C@H]1C(=O)CC[C@@]4(NC(=O)C/C=C/c5ccc(Cl)cc5)[C@@H](C2)N(CC2CC2)CC[C@]314 | Antagonist | 118 | 8.19 | 21.5 | 104 | 
O=C(/C=C/c1ccc(Cl)cc1)N[C@@]12CCC(=O)[C@@H]3Oc4c(O)ccc5c4[C@@]31CCN(CC1CC1)[C@@H]2C5 [CLOCINNAMOX] | Antagonist | 0.19 |  |  |  | Activity (Mu-type opioid receptor [12]): Active
COc1ccc2c3c1O[C@H]1C(=O)CC[C@@]4(NC/C=C/c5ccc(Cl)cc5)[C@@H](C2)N(CC2CC2)CC[C@]314 |  |  |  |  |  | Ratio Ki (Cavia porcellus): 63.6; Ratio Ki [1]: 76.6; Ki (Mu-type opioid receptor [2]): 0.7 nM; Ki [3]: 53.6 nM
COc1ccc2c3c1O[C@H]1C(=O)CC[C@@]4(NCCCc5ccc(Cl)cc5)[C@@H](C2)N(CC2CC2)CC[C@]314 | Antagonist | 1.66 |  |  |  | Ratio Ki (Cavia porcellus): 53; Ratio Ki [1]: 133; Ki (Mu-type opioid receptor [2]): 0.59 nM; Ki [3]: 78.6 nM
COc1ccc2c3c1O[C@H]1C(=O)CC[C@@]4(NC(=O)/C=C/Cc5ccc(Cl)cc5)[C@@H](C2)N(CC2CC2)CC[C@]314 | Antagonist |  | 8.07 | 25.2 | 242 | 
COc1ccc2c3c1O[C@H]1C(=O)CC[C@@]4(NCCc5ccc(Cl)cc5)[C@@H](C2)N(CC2CC2)CC[C@]314 |  | 63 | 1.33 | 13.1 | 33.8 | Efficacy (Mu-type opioid receptor [4]): 39%; Activity (Mu-type opioid receptor [4]; filed as partial agonist): Partial agonist
COc1ccc2c3c1O[C@H]1C(=O)CC[C@@]4(NC(=O)Cc5ccc(Cl)cc5)[C@@H](C2)N(CC2CC2)CC[C@]314 |  | 88.7 | 2.64 | 2.59 | 51.9 | Efficacy (Mu-type opioid receptor [4]): 39%; Activity (Mu-type opioid receptor [4]; filed as partial agonist): Partial agonist
O=C(CCc1ccc(Cl)cc1)N[C@@]12CCC(=O)[C@@H]3Oc4c(O)ccc5c4[C@@]31CCN(CC1CC1)[C@@H]2C5 | Antagonist | 0.03 |  |  |  | Ratio Ki (Cavia porcellus): 15; Ratio Ki [1]: 16.2; Ki (Mu-type opioid receptor [2]): 0.04 nM; Ki [3]: 0.65 nM
